{
  "source": "ChEMBL document CHEMBL5038583",
  "about": "“Highly Potent and Selective Butyrylcholinesterase Inhibitors for Cognitive Improvement and Neuroprotection” (J Med Chem, 2021)",
  "key": {"[1]": {"tested_on": "PC-12", "assay": "Cytotoxicity against rat PC-12 cells assessed as reduction in cell viability incubated for 24 hrs by MTT assay", "type": "functional, cell-based", "conditions": "PC-12, 24 h", "outline": "(§1)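 Cells seeded at 1 × 10⁴/well in DMEM with 10% FBS and left overnight, then given compound (DMSO stock diluted in DMEM) for 24 h at 37 °C. MTT added for 4 h, formazan dissolved in DMSO, absorbance read at 492 nm. Viability taken as OD treated/OD DMEM × 100%; IC50 from three independent experiments, mean SD.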"}, "[2]": {"tested_on": "BV-2", "assay": "Cytotoxicity against mouse BV-2 cells assessed as survival rate at 100 uM incubated for 24 hrs by MTT assay", "type": "functional", "outline": "as §1"}, "[3]": {"assay": "AUC (0 to t) in overnight fasted Sprague-Dawley rat at 10 mg/kg, po measured upto 1440 mins by LC/MS/MS analysis", "type": "ADME, organism-based", "parameters": "route oral, dose 10 mg/kg, time <=1440", "conditions": "in vivo", "outline": "(§2)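 Male SD rats (180−220 g), n = 8 per route, fasted overnight with water available. Single 10 mg/kg dose p.o. or i.v. in DMSO/PEG400/saline (10:80:10). Retro-orbital blood taken into heparinized tubes at 1–1440 min. Plasma precipitated with methanol containing theophylline internal standard, then LC/MS/MS against a blank-plasma standard curve. Parameters from noncompartmental extravascular analysis; mean ± SD.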"}, "[4]": {"assay": "MRT (0 to infinity) in overnight fasted Sprague-Dawley rat at 10 mg/kg, po measured upto 1440 mins by LC/MS/MS analysis", "type": "ADME, organism-based", "conditions": "in vivo", "outline": "as §2"}, "[5]": {"assay": "Tmax in overnight fasted Sprague-Dawley rat at 10 mg/kg, po measured upto 1440 mins by LC/MS/MS analysis", "type": "ADME, organism-based", "conditions": "in vivo, 24 h", "outline": "as §2"}, "[6]": {"assay": "Cmax in overnight fasted Sprague-Dawley rat at 10 mg/kg, po measured upto 1440 mins by LC/MS/MS analysis", "type": "ADME, organism-based", "parameters": "route oral, dose 10 mg/kg, time <=1440", "conditions": "in vivo", "outline": "as §2"}, "[7]": {"tested_on": "Mus musculus", "assay": "Anti-alzheimer activity in amyloid beta(1 to 42)-induced ICR mouse model of cognitive impairment assessed as simplification of trajectories at 15 mg/kg, ig administered at days 2 to 14 by Morris water maze test", "type": "functional, organism-based", "outline": "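ICR mice, n = 8 per group. Aggregated Aβ1-42 (5 mM DMSO stock incubated 24 h at 37 °C in saline at 2 mg/mL) given 10 μg per mouse icv on day 1; saline icv for sham. Compound 15 mg/kg intragastric on days 2−14; donepezil reference. Morris water maze training days 9−13, probe trial day 14; tracks recorded; mean ± SD.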"}},
  "note": "Calls of active or inactive are those of the source. The rule behind the calls is not given here.",
  "data": [
    {"compound": "Nc1nonc1-c1nc2ccccc2n1CC(=O)Nc1cnc2ccccc2c1", "values": [
      {"measurement": "IC50", "setting": "[1]", "result": 33.5, "unit": "µM"},
      {"measurement": "Activity", "setting": "[2]", "result": 69.72, "unit": "%"},
      {"measurement": "AUC(0-t) at 24 h", "setting": "[3]", "result": 628, "unit": "ng·h/mL"},
      {"measurement": "MRT inf", "setting": "[4]", "result": 11.6, "unit": "h"},
      {"measurement": "Tmax", "setting": "[5]", "result": 9.5, "unit": "h"},
      {"measurement": "Cmax", "setting": "[6]", "result": 44.7, "unit": "ng/mL"},
      {"measurement": "Activity", "setting": "[7]", "result": "Active"}
    ]}
  ]
}
